We go through six molecules from ChEMBL document CHEMBL3632619, “Angucyclines and Angucyclinones from Streptomyces sp. CB01913 Featuring C-Ring Cleavage and Expansion” (J Nat Prod, 2015).

The subject of one assay is SF-295. In words: Cytotoxicity against human SF295 cells after 72 hrs by MTS assay. The assay is classed as functional, cell-based. The following applies: SF-295, 72 h. On the technique in general: Tetrazolium dyes change colour on reduction, which living cells bring about.
A further assay relates to NCI-H226. The assay can be described thus: Cytotoxicity against human NCI-H226 cells after 72 hrs by MTS assay. The assay is classed as functional, cell-based. The following applies: NCI-H226, 72 h.
A further assay has as its system SF-539. The assay can be described thus: Cytotoxicity against human SF539 cells after 72 hrs by MTS assay. It is filed as functional, cell-based. The following applies: SF-539, 72 h.
The next assay deals with M14. In words: Cytotoxicity against human M14 cells after 72 hrs by MTS assay. The assay is classed as functional, cell-based. The following applies: M14, 72 h.
In the next assay the test system is MDA-MB-468. The assay can be described thus: Cytotoxicity against human MDA-MB-468 cells after 72 hrs by MTS assay. It is filed as functional, cell-based. The following applies: MDA-MB-468, 72 h.
Assay [1] relates to Escherichia coli. In words: Antibacterial activity against Escherichia coli ATCC 25922 after 12 hrs by agar diffusion method. It is filed as functional, organism-based. The method, boiled down:
(§1)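 Filter-paper disc on tryptic soy agar receiving 25 µL of compound at 2 mM in H2O; plates incubated 37 °C for 12 h, then inhibition zone scored; tetracycline as positive control.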
On the technique in general: In agar diffusion tests the substance spreads into inoculated agar from a disc or well.

In assay [2] the test system is Escherichia coli. In words: Antibacterial activity against Escherichia coli JM 109 after 12 hrs by agar diffusion method. The assay is classed as functional, organism-based. The method, boiled down: as §1
A further assay concerns Bacillus subtilis. The assay can be described thus: Antibacterial activity against Bacillus subtilis ATCC 23857 after 18 hrs by broth microdilution method. The following applies: ATCC 23857, 18 h.
Another assay concerns Staphylococcus aureus. The assay can be described thus: Antibacterial activity against Staphylococcus aureus ATCC 25923 after 18 hrs by broth microdilution method. The following applies: ATCC 25923, 18 h. (Broth dilution looks for growth in wells or tubes with falling amounts of substance.)
Assay [3] relates to Mycolicibacterium smegmatis. The assay can be described thus: Antibacterial activity against Mycobacterium smegmatis ATCC 607 after 18 hrs by broth microdilution method. The following applies: ATCC 607, 18 h.

Converted amounts (≈) assume the structure as drawn. The source made the active and inactive calls. No cut-off for these calls is given here.

In the case of `COc1cccc(C(=O)c2c(O)ccc3c2C(=O)C[C@](C)(O)C3)c1CO`, the IC50 in the assay with SF-295, in the assay with NCI-H226, in the assay on SF-539, with M14 and in the assay with MDA-MB-468 was above 100 µM in each case. Also, the result in the assay on Escherichia coli [1] and in the assay with Escherichia coli [2] was inactive. In addition, the MIC is 85 µg/mL (≈ 239 µM) with Bacillus subtilis, above 100 µg/mL against Staphylococcus aureus and 93 µg/mL (≈ 261 µM) in assay [3].

With `COc1cccc2c1C(=O)c1ccc3c(c1C2O)C(=O)C[C@](C)(O)C3` (stereo partly drawn), the IC50 in the assay on SF-295 amounted to 3.1 µM; in the assay with NCI-H226 it was 7.2 µM; in the assay on SF-539 it was 12 µM; in the assay on M14, 31 µM; in the assay on MDA-MB-468, 52 µM. Also, the result in the assay on Escherichia coli [1] and in the assay on Escherichia coli [2] was inactive. Further, the MIC (in the assay with Bacillus subtilis; against Staphylococcus aureus; in assay [3]) was above 100 µg/mL each time.

For the molecule `CO[C@@]12[C@H](COC(N)=O)C3=C(C(=O)C(C)=C(N)C3=O)N1C[C@@H]1N[C@@H]12` [MITOMYCIN], the concentration for half-maximal inhibition (IC50) with SF-295 amounted to 0.54 µM; with NCI-H226, 0.58 µM; in the assay on SF-539 it was 0.038 µM; in the assay with M14, 0.47 µM; in the assay with MDA-MB-468, 0.5 µM.

For `COc1cccc2c1C(=O)c1ccc3c(c1C2=O)C(=O)C[C@](C)(O)C3`, the half-inhibitory concentration (IC50) worked out at 17 µM in the assay with SF-295; 4.6 µM in the assay with NCI-H226; 10 µM in the assay on SF-539; 9.7 µM with M14; 27 µM with MDA-MB-468. Moreover, the result in the assay on Escherichia coli [1] and in the assay on Escherichia coli [2] was inactive. Moreover, the values for the MIC (in the assay on Bacillus subtilis; against Staphylococcus aureus; in [3]) were 25 µg/mL (≈ 74.3 µM), above 100 µg/mL and above 100 µg/mL, respectively.

Turning to `CN(C)[C@@H]1C(O)=C(C(N)=O)C(=O)[C@@]2(O)C(O)=C3C(=O)c4c(O)cccc4[C@@](C)(O)[C@H]3C[C@@H]12` [TETRACYCLINE], the MIC against Bacillus subtilis was 13 µg/mL (≈ 29.3 µM); against Staphylococcus aureus, 6.7 µg/mL (≈ 15.1 µM); in assay [3], 11 µg/mL (≈ 24.8 µM).

On to `C[C@]1(O)CC(=O)c2c(ccc3c2C(=O)c2cccc(O)c2C3=O)C1` [TETRANGOMYCIN], for which the IC50 came to 12 µM in the assay on SF-295; 7.2 µM with NCI-H226; 3.2 µM with SF-539; 2.4 µM in the assay with M14; 16 µM in the assay with MDA-MB-468. Moreover, the outcome in the assay on Escherichia coli [1] and with Escherichia coli [2] was inactive. The MIC in the assay on Bacillus subtilis worked out at 8.1 µg/mL (≈ 25.1 µM); against Staphylococcus aureus, 11 µg/mL (≈ 34.1 µM); in assay [3], 9.7 µg/mL (≈ 30.1 µM).

For orientation: IC50 means the concentration at which inhibition is half-maximal. The term MIC denotes the lowest concentration found to suppress growth. Read a low MIC as a more susceptible organism.
